Active and inactive are the calls of the source. No cut-off for these calls is given here.
Key:
[1] = target: T1, NAD-dependent protein deacetylase sirtuin-2 (Homo sapiens, UniProt Q8IXJ6); assay: Inhibition of recombinant His-tagged SIRT2 (56 to 356 residues) (unknown origin) expressed in Escherichia coli Transetta(DE3) using AcIQF as substrate preincubated for 30 mins followed by substrate and NAD+ addition measured after 2 hrs by fluorescence assay
T1 sequence (Q8IXJ6 whole entry): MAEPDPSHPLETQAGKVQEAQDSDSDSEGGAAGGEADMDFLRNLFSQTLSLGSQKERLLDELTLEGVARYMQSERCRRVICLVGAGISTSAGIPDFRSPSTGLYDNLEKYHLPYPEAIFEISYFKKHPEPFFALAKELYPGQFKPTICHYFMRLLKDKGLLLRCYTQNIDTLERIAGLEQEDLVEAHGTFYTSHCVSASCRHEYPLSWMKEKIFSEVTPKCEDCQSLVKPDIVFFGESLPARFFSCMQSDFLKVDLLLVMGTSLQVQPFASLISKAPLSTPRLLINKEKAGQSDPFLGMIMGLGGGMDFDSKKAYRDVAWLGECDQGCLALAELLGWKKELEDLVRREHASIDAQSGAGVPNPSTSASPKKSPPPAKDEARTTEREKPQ

[2] = target: T2, NAD-dependent protein deacetylase sirtuin-2 (Homo sapiens) (UniProt Q8IXJ6); assay: Inhibition of SIRT2 in human NCI-H441 cells assessed as increase in acetylated alpha-tubulin level after 72 hrs by Western blot analysis; assay type: cell-based
T2 sequence (whole entry): T1 sequence (Q8IXJ6 whole entry)
How it was run: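 H441 cells (ATCC, passaged <6 months after resuscitation) exposed to compound for 72 h. Whole-cell lysates separated by SDS-PAGE, transferred to PVDF and probed with anti-Ac-α-tubulin and anti-α-tubulin (1:1,000), then HRP secondaries (1:5,000) with ECL detection. Ac-α-tubulin normalized to α-tubulin, expressed relative to untreated control set to 1.0.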

NCI-H441 [3] = assay: Antiproliferative activity against human NCI-H441 cells after 72 hrs by MTT assay; assay type: functional, cell-based; settings: NCI-H441, 72 h
How it was run: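 Cells in 96-well plates given DMSO vehicle or a range of compound concentrations for 72 h. MTT reagent (5 mg/mL stock) added, then 4 h at 37 °C. Formazan dissolved overnight in 20% acidified SDS (w/v), absorbance read at 570 nm. IC50 taken from the viability profile.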

NCI-H441 [4] = assay: Anticlonogenic activity against human NCI-H441 cells at 3 to 30 uM after 2 weeks by crystal violet staining based assay; assay type: functional, cell-based
How it was run: (§1)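 Cells seeded at 5,000 per well in six-well plates and exposed to DMSO vehicle or compound for 2 weeks, with agents replaced every 3 days. Cells then fixed with methanol and stained with 0.05% crystal violet (w/v).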

NCI-H441 [5] = assay: Antiproliferative activity against human NCI-H441 cells assessed as reduction in EdU incorporation at 30 uM after 48 hrs by DAPI staining based fluorescence microscopic method; assay type: functional, cell-based
How it was run: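 Cells in 96-well plates treated with DMSO vehicle or compound (30 μM) for 48 h. Proliferation measured by EdU incorporation kit per manufacturer. EdU and DAPI nuclear fluorescence imaged on a high-content reader.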

NCI-H441 [6] = assay: Induction of apoptosis in human NCI-H441 cells assessed as live cells at 30 uM after 48 hrs by Annexin V-FITC/propidium iodide staining based flow cytometry (reference value: 88.5%); assay type: functional
NCI-H441 [7] = assay: Induction of apoptosis in human NCI-H441 cells assessed as early apoptotic cells at 30 uM after 48 hrs by Annexin V-FITC/propidium iodide staining based flow cytometry (reference value: 2.47%); assay type: functional
NCI-H441 [8] = assay: Induction of apoptosis in human NCI-H441 cells assessed as late apoptotic cells at 30 uM after 48 hrs by Annexin V-FITC/propidium iodide staining based flow cytometry (reference value: 7.25%); assay type: functional
NCI-H441 [9] = assay: Induction of apoptosis in human NCI-H441 cells assessed as necrotic cells at 30 uM after 48 hrs by Annexin V-FITC/propidium iodide staining based flow cytometry (reference value: 1.79%); assay type: functional
NCI-H441 [10] = assay: Antimigratory activity against human NCI-H441 cells assessed as reduction in wound closure at 10 to 30 uM after 24 hrs by light microscopic method; assay type: functional, cell-based
How it was run: (§2)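 Confluent monolayers in 12-well plates were scratched with a sterile pipette tip, then treated with DMSO vehicle or compound for 24 h. Wounds photographed by digital camera on a light microscope.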

NCI-H441 [11] = assay: Anti-invasive activity against human NCI-H441 cells after 48 hrs by crystal violet staining based transwell assay; assay type: functional, cell-based
How it was run: (§3)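 H441 cells in serum-free RPMI1640 seeded at 5 × 10⁴/100 μL into Matrigel-precoated insert upper chambers, with DMSO vehicle or compound in serum-free medium above. Lower chambers held RPMI1640 complete medium. After 48 h, invaded cells fixed with methanol and stained with 0.05% crystal violet (w/v).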

NCI-H441 [12] = assay: Anticlonogenic activity against human NCI-H441 cells at 10 to 30 uM after 2 weeks by crystal violet staining based assay; assay type: functional, cell-based; how it was run: as §1
NCI-H441 [13] = assay: Antimigratory activity against human NCI-H441 cells assessed as reduction in wound closure at 30 uM after 24 hrs by light microscopic method; assay type: functional, cell-based; how it was run: as §2
NCI-H441 [14] = assay: Anti-invasive activity against human NCI-H441 cells at 30 uM after 48 hrs by crystal violet staining based transwell assay; assay type: functional, cell-based; how it was run: as §3

SMILES | IC50 ([1]; read-out: IC50) [µM] | further results
Cn1cc(C(=O)Nc2ccc(OCc3cccc(NC(=O)CSc4nnc5ccccn45)c3)cc2)cn1 | > 300 | 
Cc1cc(C)nc(SCC(=O)Nc2cccc(COc3cccc(NC(=O)c4ccco4)c3)c2)n1 | 123 | 
CC(C)n1ncnc1SCC(=O)Nc1cccc(COc2ccc(NC(=O)c3cccs3)cc2)c1 | 270 | 
Cc1cc(C)nc(SCC(=O)Nc2cccc(COc3ccc(NC(=O)C4CCOCC4)cc3)c2)n1 | 1.32 | 
CNC(=S)NCCCC(=O)Nc1ccc(OCc2cccc(NC(=O)CSc3nc(C)cc(C)n3)c2)cc1 | 9.56 | 
Cc1cc(C)nc(SCC(=O)Nc2cccc(COc3ccc(NC(=O)CNC(=O)OCc4ccccc4)cc3)c2)n1 | > 300 | 
Cc1cc(C)nc(SCC(=O)Nc2cccc(COc3ccc(NC(=O)OC(C)(C)C)cc3)c2)n1 | 100 | 
Cn1cc(C(=O)Nc2ccc(OCc3cccc(NC(=O)COc4cccc5ccccc45)c3)cc2)cn1 | > 300 | 
CC(=O)NCC(=O)Nc1ccc(OCc2cccc(NC(=O)CSc3nc(C)cc(C)n3)c2)cc1 | > 300 | 
COc1cccc(SCC(=O)Nc2cccc(COc3ccc(NC(=O)c4cccs4)cc3)c2)c1 | > 300 | 
Cc1cc(C)nc(SCC(=O)Nc2cccc(COc3ccccc3)c2)n1 | 25.9 | IC50 ([1]; read-out: pIC50 (converted)): 26.3 µM
Cc1cc(C)nc(SCC(=O)Nc2cccc(COc3cccc(NC(=O)c4cccs4)c3)c2)n1 | 128 | 
Cc1cc(C)nc(SCC(=O)Nc2cccc(COc3cccc(NC(=O)c4cnn(C)c4)c3)c2)n1 | 93.7 | IC50 (NCI-H441 [3]): > 100 µM; Activity (NCI-H441 [12]): inactive; Activity (NCI-H441 [5]): inactive; Activity (NCI-H441 [6]): 87.8%; Activity (NCI-H441 [7]): 2.61%; Activity (NCI-H441 [8]): 7.39%; Activity (NCI-H441 [9]): 2.21%; Activity (NCI-H441 [13]): inactive; Activity (NCI-H441 [14]): inactive
Cn1nnnc1SCC(=O)Nc1cccc(COc2ccc(NC(=O)c3cccs3)cc2)c1 | 44.5 | 
O=C(COc1cccc2ccccc12)Nc1cccc(COc2ccc(NC(=O)c3cccs3)cc2)c1 | > 300 | 
Cc1cc(C)nc(SCC(=O)Nc2cccc(COc3cccc(NC(=O)C4CCCN4)c3)c2)n1 (centres undefined) | 142 | 
Cc1cc(C)nc(SCC(=O)Nc2cccc(COc3ccc(NC(=O)c4ccco4)cc3)c2)n1 | 3.1 | 
Cc1cc(C)nc(SCC(=O)Nc2cccc(COc3ccc(NC(=O)C4CCCN4)cc3)c2)n1 (centres undefined) | 41.3 | 
Cc1cc(C)nc(SCC(=O)Nc2cccc(COc3ccc(NC(=O)CCCN)cc3)c2)n1 | 70.6 | 
CC(C)n1cnc(SCC(=O)Nc2cccc(COc3ccc(NC(=O)c4cccs4)cc3)c2)n1 | 142 | 
Cc1cc(C)nc(SCC(=O)Nc2cccc(COc3ccc(NC(=O)C4CCCN4C(=O)OC(C)(C)C)cc3)c2)n1 (centres undefined) | 76.1 | 
Cc1cccc(SCC(=O)Nc2cccc(COc3ccc(NC(=O)c4cccs4)cc3)c2)c1 | > 300 | 
Cc1cc(C)cc(OCC(=O)Nc2cccc(COc3ccc(NC(=O)c4cccs4)cc3)c2)c1 | > 300 | 
CCOCC(=O)Nc1ccc(OCc2cccc(NC(=O)CSc3nc(C)cc(C)n3)c2)cc1 | 110 | 
Cc1cc(C)nc(SCC(=O)Nc2cccc(COc3ccc(NC(=O)CCN[C@@H]4CCCC[C@H]4O)cc3)c2)n1 | > 300 | 

Second part, led by results:

IC50 ([1]; read-out: IC50) [µM] | SMILES | further results
175 | Cc1cc(C)nc(SCC(=O)Nc2cccc(COc3ccc(NC(=O)CCCN[C@@H]4CCCC[C@H]4O)cc3)c2)n1 | 
300 | Cc1cc(C)nc(SCC(=O)Nc2cccc(COc3ccc(NC(=O)CCN)cc3)c2)n1 | 
11.7 | CNC(=S)NCCC(=O)Nc1ccc(OCc2cccc(NC(=O)CSc3nc(C)cc(C)n3)c2)cc1 | 
> 300 | O=C(CSc1nnc2ccccn12)Nc1cccc(COc2ccc(NC(=O)c3cccs3)cc2)c1 | 
0.815 | Cc1cc(C)nc(SCC(=O)Nc2cccc(COc3ccc(NC(=O)c4cnn(C)c4)cc3)c2)n1 | inhibition [2]: Dose-dependent effect; IC50 (NCI-H441 [3]): 3.93 µM; Activity (NCI-H441 [4]): Active; Activity (NCI-H441 [5]): Active; Activity (NCI-H441 [6]): 87.8%; Activity (NCI-H441 [7]): 2.69%; Activity (NCI-H441 [8]): 7.22%; Activity (NCI-H441 [9]): 2.26%; Activity (NCI-H441 [10]): Active; Activity (NCI-H441 [11]): Dose-dependent effect
169 | Cc1cc(C)nc(SCC(=O)Nc2cccc(COc3cccc(NC(=O)C4CCOCC4)c3)c2)n1 | 
29.4 | Cc1cc(C)nc(SCC(=O)Nc2cccc(COc3ccc(NC(=O)c4ccccn4)cc3)c2)n1 | 
> 300 | Cc1cc(C)nc(SCC(=O)Nc2cccc(COc3cccc(NC(=O)c4ccccn4)c3)c2)n1 | 
3.41 | Cc1cc(C)nc(SCC(=O)Nc2cccc(COc3ccc(NC(=O)c4cccs4)cc3)c2)n1 | 
> 300 | Cc1cc(C)nc(SCC(=O)Nc2cccc(COc3ccc(NC(=O)CCCNC(=O)OC(C)(C)C)cc3)c2)n1 | 
> 300 | O=C(CSc1nc[nH]n1)Nc1cccc(COc2ccc(NC(=O)c3cccs3)cc2)c1 | 
89.3 | C/C=C/C(=O)Nc1ccc(OCc2cccc(NC(=O)CSc3nc(C)cc(C)n3)c2)cc1 | 
15.2 | Cc1cc(C)nc(SCC(=O)Nc2cccc(COc3cccc(NC(=O)C4CCCN4C(=O)OC(C)(C)C)c3)c2)n1 (centres undefined) | 
300 | Cc1cc(C)nc(SCC(=O)Nc2cccc(COc3ccc(NC(=O)CCNC(=O)OC(C)(C)C)cc3)c2)n1 | 

Source: ChEMBL document CHEMBL4152324 (Eur J Med Chem, 2018)
